Cneo AK release: causes C. neoformans cell lysis; adenylate kinase release luminescence, 4 h; normalised: neutral wells 0, clomiphene wells 100; lysis activity, % at 15 µM; 0.2% of 360,000 active;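 active = mean lysis activity across replicates of at least 80%, whatever share of replicates individually reach that level; inactive = mean lysis activity below 80%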
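Material – log-phase Cryptococcus neoformans yeast cells · Input – 5 × 10^6 yeast cells/mL · Medium – fresh YPD growth medium · Doses – single compound concentration per well · Timing – static 4 h at 37 °C with compound, 1 h detection · Detection – adenylate kinase release luminescence · Read-out – signal increase indicating cell lysis · Control set – Clomiphene as positive lysis control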
C2C12 statin: protects C2C12 myotubes from simvastatin toxicity | ATP luminescence, 48 h; scaled: DMSO 0, geranylgeraniol control 100 | rescue of ATP level, % at 7.49 µM | 0.78% of 330,000 active;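 active = mean ATP rescue above about 67%, or every replicate alone reaching that limit, limit read from the data, passing the limit was not always enough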;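 also: myotubes were challenged with 10 µM simvastatin during compound exposure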
Mot1-301 SUMO: blocks SUMOylation pathway, rescuing yeast Mot1-301 growth. 1% of 320,000 active. growth rescue, % at 18.8 µM. S. cerevisiae Mot1-301 growth rescue, ATP luminescence, 38.5C; percent above DMSO median, 100 means doubled;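 active = every valid replicate shows activation above 250% relative to neutral control wells; inactive = the rest, any valid replicate at or below 250%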;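 also: OY570 slx delta 5 strain wells were the positive control but not used for scaling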
Yeast Mot1 SUMO: yeast SUMO pathway inhibition in dose response; growth activity, percent, % at 42 µM; S. cerevisiae Mot1-301 galactose growth, ATP luminescence, 24 h; -100 = growth of slx-deleted rescue strain; shares compounds with Mot1-301 SUMO; AID 493004; 2,300 tested, under 10 active;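 active = Signal drops as the depositor expects, and the fitted half-maximal dose is no more than ten times the top valid tested dose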;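 also: more negative values mean stronger growth rescue toward the control strain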
Numbers without * were called inactive; x = no result given; + = active, no number. The list is not random: actives were taken first. Their share in the collection is about 1.5%.

SMILES	Cneo AK release	C2C12 statin	Mot1-301 SUMO	Yeast Mot1 SUMO
Cc1ccc(S(=O)(=O)Nc2ccc(-c3nc4ccc(C)cc4s3)cc2)cc1	x	x	0.2	x
COC(=O)[C@@H]1C[C@@H]2CC[C@@H](O)C[C@@H]2N1Cc1ccc(N2CCN(C)CC2)cc1	-2.2	2.1	522.1*	0.0
Cc1nn(C)c(Cl)c1CN1CCN(CCC(C)C)C(CCO)C1 (configuration not stated)	6.0	9.4	+	0.1
O=C1CN(C(=O)COC(=O)c2ccccc2NCc2ccco2)c2ccccc2N1	0.9	x	728.0*	-0.3
COc1ccc(NC(=O)CN(C)C(=O)/C=C/c2cn(-c3ccccc3)nc2-c2ccc(F)cc2)cc1	x	x	566.9*	0.8
CC(C)CN(C(=O)CSc1nc2ccccc2[nH]1)c1c(N)n(Cc2ccccc2)c(=O)[nH]c1=O	-0.9	2.6	x	x
C[C@H](CO)N1C[C@H](C)[C@H](CN(C)S(=O)(=O)c2ccc(Cl)cc2)OCCCC[C@H](C)Oc2ccc(NS(=O)(=O)c3ccccc3)cc2C1=O	-1.0	-12.8	x	x
COc1ccc(CNC(=O)C(C#N)c2nc3ccccc3nc2N2CCCC2)cc1 (configuration not stated)	-2.6	17.5	174.4	x
Cc1ccccc1CC1(CO)CCCN(C(=O)CCC(F)(F)F)C1 (configuration not stated)	-0.7	10.6	8.4	x
CC(C)(C)c1cc(NCCCn2ccnc2)n2ncc(-c3ccc(Cl)cc3)c2n1	x	-16.1	622.2*	-0.6
CC(=O)Cn1c(=O)oc2ccccc21	1.0	5.7	-23.5	x
CC=Cc1ccc2n(c1=O)C[C@@H]1[C@@H](CO)[C@H](C(=O)NCC(F)(F)F)[C@H]2N1C(=O)C1CCCCC1 (mixture of isomers)	-1.9	1.4	x	x
C[C@@H]1CCCCO[C@@H](CN(C)Cc2ccncc2)[C@@H](C)CN([C@@H](C)CO)C(=O)c2cc(NC(=O)Nc3ccccc3)ccc2O1	0.4	x	x	x
O=C(CCc1ccccc1)N1CCN(c2ccccc2F)CC1	-0.6	2.0	793.0*	0.0
CC(=O)N1CCCc2cc(S(=O)(=O)Nc3ccc(C)cc3C)ccc21	1.3	2.3	473.9*	0.5
COc1ccc(S(=O)(=O)Nc2ccc3c(c2)C(=O)N([C@@H](C)CO)C[C@@H](C)[C@H](CN(C)C)OCCCC[C@@H](C)O3)cc1	0.2	x	x	x
CC(C)(CSc1ccccn1)NS(=O)(=O)c1ccccc1	x	x	21.8	x
COc1cc(OC)c(C(=O)N2CCN(c3ccccn3)CC2)cc1OC	0.3	-3.6	798.2*	0.5
O=C(NCc1cccc(Cl)c1)c1cnn2c1NC(c1ccco1)CC2C(F)(F)F (configuration not stated)	-0.6	24.4	-16.4	x
Cc1ccc(C)n1-n1c(C)nc2sc3c(c2c1=O)CCCCC3	-2.0	9.3	x	x
CCCNC(=O)Nc1ccc2c(c1)C(=O)N(C)[C@@H]1CC[C@@H](CC(=O)O)O[C@@H]1CO2	-4.4	-9.1	x	x
COC(=O)C(CC(C)C)NC(=O)CNC(=O)c1ccccc1C (configuration not stated)	1.4	x	+	-0.1
CCNC(=O)c1c(NC(=O)C2COc3ccccc3O2)sc2c1CCCC2 (configuration not stated)	x	x	-1.3	x
C[C@H](O)C#Cc1ccc([C@H]2[C@@H](CO)N3CCCCN(C(=O)c4ccc(F)cc4)C[C@H]23)cc1	0.4	x	x	x
S=C(c1ccccc1)N1CCN(c2ccccc2)CC1	-0.1	13.4	x	x
SMILES	Cneo AK release	C2C12 statin	Mot1-301 SUMO	Yeast Mot1 SUMO
CCNC(=O)C[C@H]1CC[C@H]2[C@H](COc3ccc(NC(=O)c4ccc(C(F)(F)F)cc4)cc3C(=O)N2C)O1	-1.1	-6.9	x	x
CCCc1cn(CC[C@H]2CC[C@@H](NC(=O)C3CCCC3)[C@@H](CO)O2)nn1	59.6	-2.5	x	x
O=S(=O)(Cc1ccccc1)NCc1ccccn1	-2.8	-3.0	610.5*	0.4
OCC#CCSc1nnc(-c2ccncc2)o1	2.9	x	-19.2	x
O=S(=O)(NCc1ccco1)c1ccc2ccccc2c1	0.8	36.1	429.7*	-0.1
Cc1cc(C)n(-c2ccc(C(=O)C(C#N)c3nc4ccccc4n3C)cc2)n1 (configuration not stated)	-2.3	-47.4	775.3*	0.1
CC(C)NC(=O)N(C)C[C@H]1Oc2c(NC(=O)Nc3cccc4ccccc34)cccc2C(=O)N([C@H](C)CO)C[C@H]1C	-2.7	17.0	x	x
CCNC(=S)NNC(=O)c1ccc(=O)n(Cc2ccccc2)c1	0.0	1.1	833.6*	0.3
N#Cc1cc2c(nc1SCC(=O)N1CCCCC1)CCCC2	1.2	2.9	132.1	x
O=C1CN(C(=O)COC(=O)c2ccco2)c2ccccc2N1	6.1	-0.9	10.2	x
CNC[C@H]1OCCCC[C@@H](C)Oc2ccc(NC(=O)Nc3ccc(F)cc3)cc2C(=O)N([C@@H](C)CO)C[C@H]1C	-1.6	21.9	x	x
C=CCOc1cc(C)nc(-c2ccccc2O)n1	-10.5	-2.2	74.0	x
Cc1ccccc1-c1nnc(SCc2ccc(F)cc2)o1	x	23.2	+	-1.0
C[C@@H]1CCCCO[C@H](CN(C)C(=O)Nc2ccc(F)cc2)[C@H](C)CN([C@H](C)CO)C(=O)c2cc(NS(C)(=O)=O)ccc2O1	-2.5	x	x	x
C[C@@H]1CN([C@H](C)CO)S(=O)(=O)c2ccc(C3=CCCCC3)cc2O[C@H]1CN(C)C(=O)C1CCC1	10.6	-79.6	x	x
CCOC(=O)CCCCC(=O)c1[nH]c(=O)[nH]c1CSc1nc(C)cc(=O)[nH]1	-0.7	0.1	58.6	x
NCC[C@@H]1CC[C@@H](NC(=O)c2ccccc2F)[C@H](CO)O1	-0.6	-11.9	x	x
Cc1nn(-c2ccccc2)c(N)c1N=Nc1ccccc1	x	x	76.1	x
Cn1c(=O)nc2n(Cc3ccccc3)c3ccccc3cc-2c1=O	x	x	417.0*	-0.5
CCNC(=S)NCc1ccc(Cl)cc1	14.3	x	-3.9	x
Cc1ccc(S(=O)(=O)N[C@@H]2CC[C@@H](CC(=O)NCCCN(C)C)O[C@@H]2CO)cc1	0.0	2.6	x	x
CCCNc1nc2ccccc2c(=O)[nH]1	-2.3	-4.5	542.9*	-0.3
Cc1ccccc1S(=O)(=O)N1CC[C@H]2[C@H](CO)Nc3ccc(-c4cccc(C#N)c4)cc3[C@H]21	-20.5	-10.8	x	x
CCCOc1ccc(C(=O)NCc2ccco2)cc1	-0.3	-8.2	684.5*	-0.2
O=C1CCCC2=C1C(c1ccncc1)c1c(nc(SCc3ccccc3Cl)[nH]c1=O)N2 (configuration not stated)	2.5	-21.3	682.4*	0.0
Cc1ccccc1S(=O)(=O)N1CCCCN2[C@@H](CO)[C@@H](c3ccc(-c4cncnc4)cc3)[C@@H]2C1	1.2	x	x	x
O=C(CSc1nc2ccc(Nc3nc(N4CCOCC4)nc(N4CCOCC4)n3)cc2s1)N1CCOCC1	x	x	382.3*	0.3
